Experimental data as given in ChEMBL document CHEMBL4261576, “Conformationally restricted benzothienoazepine respiratory syncytial virus inhibitors: their synthesis, structural analysis and biological activities” (Medchemcomm, 2018).
“And” between values parts separate entries of the source, which are not always exact repeats. Equal entries are not always repeated.

How the values were obtained:
[1] = test system: Respiratory syncytial virus; assay: Antiviral activity against RSV A2 infected in human HEp2 cells assessed as protection against virus-induced cytopathic effect at 0.014 uM after 5 days by resazurin assay relative to control; assay type: functional
[2] = test system: Respiratory syncytial virus; assay: Antiviral activity against RSV B Washington infected in human HEp2 cells assessed as protection against virus-induced cytopathic effect after 6 days by resazurin assay; assay type: functional, organism-based; conditions: HEp-2, 144 h
Method in brief: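 HEp2 cells seeded at 10^3/well in 5% FBS-DMEM with glutamine and pyruvate one day before infection. RSV B Washington added in serum-free DMEM at final MOI 0.2, with compound added at the same time (0.5% DMSO final). Incubated 6 days at 37°C/5% CO2. Resazurin added for 6 h; fluorescence read at 545 nm ex / 590 nm em. IC50 taken from the concentration-response curve.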

[3] = test system: Respiratory syncytial virus; assay: Antiviral activity against RSV A2 infected in human HEp2 cells assessed as protection against virus-induced cytopathic effect after 5 days by resazurin assay; assay type: functional, organism-based; conditions: A2, HEp-2, 120 h
Method in brief: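 HEp2 cells seeded at 10^3/well in 5% FBS-DMEM with 2 mM L-glutamine and 1 mM sodium pyruvate one day before infection. RSV A2 added in serum-free DMEM at final MOI 1, with compound added at the same time (final DMSO 0.5%). Incubated 5 days at 37°C/5% CO2. Resazurin then added for 6 h; fluorescence read at 545/590 nm. Percent inhibition per well; IC50 taken from the concentration-response curve.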

[4] = target: Vasopressin V1a receptor (Homo sapiens, UniProt P37288); assay: Displacement of [3H] (Arg8)-vasopressin from human vasopressin V1a receptor expressed in CHO cell membranes after 60 mins
[5] = target: Vasopressin V2 receptor (Homo sapiens, UniProt P30518); assay: Displacement of [3H] (Arg8)-vasopressin from human vasopressin V2 receptor expressed in CHO cell membranes after 60 mins
Vasopressin V2 receptor, sequence (P30518 whole entry): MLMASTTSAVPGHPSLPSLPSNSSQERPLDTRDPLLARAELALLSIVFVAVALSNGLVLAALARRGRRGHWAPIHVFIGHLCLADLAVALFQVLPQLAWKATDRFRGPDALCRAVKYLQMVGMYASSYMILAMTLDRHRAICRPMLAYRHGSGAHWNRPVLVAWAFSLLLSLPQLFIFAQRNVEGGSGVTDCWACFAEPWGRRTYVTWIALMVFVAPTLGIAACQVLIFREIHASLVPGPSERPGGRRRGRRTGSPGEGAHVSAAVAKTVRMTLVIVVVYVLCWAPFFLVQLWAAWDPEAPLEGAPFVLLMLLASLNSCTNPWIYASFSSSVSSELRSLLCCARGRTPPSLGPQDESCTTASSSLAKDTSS

Vasopressin V1a receptor, sequence (P37288 whole entry): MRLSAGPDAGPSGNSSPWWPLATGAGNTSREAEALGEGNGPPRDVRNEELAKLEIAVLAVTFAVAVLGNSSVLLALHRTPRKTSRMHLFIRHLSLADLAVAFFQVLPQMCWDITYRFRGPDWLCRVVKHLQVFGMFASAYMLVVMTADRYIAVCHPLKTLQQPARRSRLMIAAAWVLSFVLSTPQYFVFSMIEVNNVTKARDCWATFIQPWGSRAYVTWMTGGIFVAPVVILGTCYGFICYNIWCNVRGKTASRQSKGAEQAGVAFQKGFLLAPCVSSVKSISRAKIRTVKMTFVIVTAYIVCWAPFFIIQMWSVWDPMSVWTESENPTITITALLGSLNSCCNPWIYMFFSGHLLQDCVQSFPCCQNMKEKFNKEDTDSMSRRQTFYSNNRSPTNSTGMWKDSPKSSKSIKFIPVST

Structure (SMILES): Cc1cnc(N2CC3(CCOCC3)C2)c(C(=O)Nc2ccc(C(=O)N3C[C@@H](C)c4cc(C(=O)Nc5c(C)cccc5F)sc4-c4ccccc43)cc2)c1
- Activity [1]: 40%
- IC50 [2]: > 1370 nM
- IC50 [3]: > 14 nM

Structure (SMILES): Cc1ccccc1C(=O)Nc1ccc(C(=O)N2CCC(=O)N(C)c3cccc(C)c32)cc1
- Ki [4]: 70 nM and 620 nM
- Ki [5]: 640 nM and 4700 nM

Structure (SMILES): Cc1cnc(N2CC3(CCOCC3)C2)c(C(=O)Nc2ccc(C(=O)N3C[C@H](C)c4cc(C(=O)Nc5c(C)cccc5F)sc4-c4ccccc43)cc2)c1
- IC50 [2]: 15 nM
- IC50 [3]: 0.51 nM

Structure (SMILES): Cc1cnc(N2CC3(CCOCC3)C2)c(C(=O)Nc2ccc(C(=O)N3c4ccccc4-c4sc(C(=O)Nc5c(F)cccc5F)cc4C[C@@H]3C)cc2)c1
- IC50 [2]: > 1360 nM
- IC50 [3]: > 14 nM

Structure (SMILES): Cc1cnc(N2CC3(CCOCC3)C2)c(C(=O)Nc2ccc(C(=O)N3c4ccccc4-c4sc(C(=O)Nc5c(F)cccc5F)cc4C[C@H]3C)cc2)c1
- IC50 [2]: 9.2 nM
- IC50 [3]: 0.18 nM

Structure (SMILES): Cc1cnc(N2CC3(CCOCC3)C2)c(C(=O)Nc2ccc(C(=O)N3CC(C)c4cc(C(=O)Nc5c(C)cccc5F)sc4-c4ccccc43)cc2)c1 (racemic)
- IC50 [2]: 17 nM
- IC50 [3]: 1.1 nM

Structure (SMILES): Cc1cnc(N2CC3(CCOCC3)C2)c(C(=O)Nc2ccc(C(=O)N3c4ccccc4-c4sc(C(=O)Nc5c(F)cccc5F)cc4CC3C)cc2)c1 (racemic)
- IC50 [2]: 13 nM
- IC50 [3]: 0.45 nM

Structure (SMILES): Cc1cnc(N2CC3(CCOCC3)C2)c(C(=O)Nc2ccc(C(=O)N3CCc4cc(C(=O)Nc5c(C)cccc5F)sc4-c4ccccc43)cc2)c1 [PC-786]
- IC50 [2]: 7.2 nM
- IC50 [3]: 0.32 nM
